Results as given in ChEMBL document CHEMBL2021849, “Synergistic TRAIL sensitizers from Barleria alluaudii and Diospyros maritima” (J Nat Prod, 2012).

Experiments:
[1] = tested on: ACHN; test: Ratio of EC50 for human ACHN cells to EC50 for human ACHN cells in presence of 40 ng/ml TRAIL; assay type: functional
Summary of the method: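 Synergy taken as the ratio of the two EC50 values read from ACHN cell death curves, one run without TRAIL and one with 40 ng/mL TRAIL. Treatment lasted 20–24 h.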

[2] = tested on: ACHN; test: Cytotoxicity against human ACHN cells assessed as cell death after 20 to 24 hrs by XTT assay in presence of 40 ng/ml TRAIL; assay type: functional, cell-based
[3] = tested on: ACHN; test: Cytotoxicity against human ACHN cells assessed as cell death after 20 to 24 hrs by XTT assay; assay type: functional, cell-based

Structure (SMILES)	Ratio EC50 [1]	EC50 [2] [µM]	EC50 [3] [µM]
CC1=CC(=O)c2c(O)cccc2C1=O [PLUMBAGIN]	2	3.7	7.3
CC(C)=CC[C@]12O[C@H]1C(=O)c1ccccc1C2=O	2.4	16.7	39.7
CC1=CC(=O)c2c(ccc(-c3ccc4c(c3O)C(=O)C=C(C)C4=O)c2O)C1=O [ELLIPTINONE]	3.5	3.8	13.2
CC(C)=CC[C@]12O[C@H]1C(=O)c1cccc(O)c1C2=O	1.4	4.7	6.4
Cc1ccc2c(c1)C(=O)c1ccccc1C2=O [TECTOQUINONE]	–	> 50	> 50
C[C@@H]1CC(=O)c2c(O)cccc2[C@@H]1O	–	> 60	> 60
CC1=CC(=O)c2c(ccc(C(C)c3ccc4c(c3O)C(=O)C=C(C)C4=O)c2O)C1=O	–	> 30	> 30
CC1=CC(=O)c2c(O)ccc(-c3ccc(O)c4c3C(=O)C(C)=CC4=O)c2C1=O [MARITINONE]	3.8	1.5	5.8
